Measurements published in ChEMBL document CHEMBL3232844, “Synthesis and structure activity relationships of schweinfurthin indoles” (2014).

Tests used:
Type in all cases: functional
SK-OV-3 = experiment: Cytotoxicity against human SKOV3 cells
In short: (§1)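 Tested in a 60-cell-line human tumor panel screen; the read-out is growth inhibition, reported as GI50 for each cell line.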

U-251 = experiment: Cytotoxicity against human U251 cells
In short: (§2)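 Cell line run as part of the 60-cell-line screening panel; growth inhibition was reported as a GI50 for each line.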

A549 = experiment: Cytotoxicity against human A549 cells; in short: as §1
SK-MEL-2 = experiment: Cytotoxicity against human SK-MEL-2 cells; in short: as §1
HCC 2998 = experiment: Cytotoxicity against human HCC2998 cells; in short: as §1
HL-60(TB) = experiment: Cytotoxicity against human HL-60(TB) cells
In short: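 Tested within the NCI 60-cell-line screen, with GI50 as the read-out. Values are the average of two independent experiments. The lowest concentration tested was 10 nM.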

SR = experiment: Cytotoxicity against human SR cells; in short: as §2
HOP-62 = experiment: Cytotoxicity against human HOP62 cells; in short: as §1
MDA-MB-468 = experiment: Cytotoxicity against human MDA-MB-468 cells; in short: as §1
SNB-19 = experiment: Cytotoxicity against human SNB19 cells; in short: as §1
MDA-MB-435 = experiment: Cytotoxicity against human MDA-MB-435 cells; in short: as §1
[1] = Cytotoxicity against human OVCAR8 cells; in short: as §1
SNB-75 = experiment: Cytotoxicity against human SNB75 cells; in short: as §2
NCI-H322M = experiment: Cytotoxicity against human NCI-H322M cells; in short: as §1
M14 = experiment: Cytotoxicity against human M14 cells; in short: as §1
[2] = Cytotoxicity against human OVCAR4 cells; in short: as §1
MOLT-4 = experiment: Cytotoxicity against human MOLT4 cells; in short: as §1
[3] = Cytotoxicity against human NCI-ADR-RES cells; in short: as §1
HCT-116 = experiment: Cytotoxicity against human HCT116 cells; in short: as §1
KM12 = experiment: Cytotoxicity against human KM12 cells; in short: as §1
SN12C = experiment: Cytotoxicity against human SN12C cells; in short: as §1
[4] = Cytotoxicity against human UO31 cells; in short: as §2
TK-10 = experiment: Cytotoxicity against human TK10 cells; in short: as §2
CCRF-CEM = experiment: Cytotoxicity against human CCRF-CEM cells
[5] = Cytotoxicity against human OVCAR3 cells; in short: as §1
NCI-H226 = experiment: Cytotoxicity against human NCI-H226 cells; in short: as §1
MCF7 = experiment: Cytotoxicity against human MCF7 cells; in short: as §1
ACHN = experiment: Cytotoxicity against human ACHN cells; in short: as §1
PC-3 = experiment: Cytotoxicity against human PC3 cells; in short: as §1
LOX IMVI = experiment: Cytotoxicity against human LOXIMVI cells; in short: as §1
MDA-MB-231 = experiment: Cytotoxicity against human MDA-MB-231 cells; in short: as §1
RXF 393 = experiment: Cytotoxicity against human RXF393 cells; in short: as §1
786-0 = experiment: Cytotoxicity against human 786-0 cells; in short: as §1
NCI-H460 = experiment: Cytotoxicity against human NCI-H460 cells; in short: as §1
A498 = experiment: Cytotoxicity against human A498 cells; in short: as §1
[6] = Cytotoxicity against human UACC62 cells; in short: as §2
SF-295 = experiment: Cytotoxicity against human SF295 cells; in short: as §1
[7] = Cytotoxicity against human UACC257 cells; in short: as §2
HT-29 = experiment: Cytotoxicity against human HT-29 cells; in short: as §1
SF-268 = experiment: Cytotoxicity against human SF268 cells; in short: as §1
SK-MEL-5 = experiment: Cytotoxicity against human SK-MEL-5 cells; in short: as §1
BT-549 = experiment: Cytotoxicity against human BT549 cells; in short: as §1
CAKI-1 = experiment: Cytotoxicity against human Caki1 cells; in short: as §1
[8] = read-out: pLC50 (the source's name) (converted)

Compound: COc1cc(/C=C/c2cc(O)c3c(CC=C(C)C)c[nH]c3c2)cc2c1O[C@]1(C)CC[C@@H](O)C(C)(C)[C@H]1C2
- GI50 (SK-OV-3): 3.55 µM
- LC50 (SK-OV-3): 50.1 µM
- TGI (SK-OV-3; read-out: pTGI (converted)): 32.4 µM
- GI50 (U-251): 0.151 µM
- CC50 (U-251; [8]): 50.1 µM
- TGI (U-251; read-out: pTGI (converted)): 50.1 µM
- GI50 (A549): 1.7 µM
- CC50 (A549; [8]): 50.1 µM
- TGI (A549; read-out: pTGI (converted)): 50.1 µM
- GI50 (SK-MEL-2): 0.269 µM
- CC50 (SK-MEL-2; [8]): 50.1 µM
- TGI (SK-MEL-2; read-out: pTGI (converted)): 50.1 µM
- GI50 (HCC 2998): 3.02 µM
- CC50 (HCC 2998; [8]): 50.1 µM
- TGI (HCC 2998; read-out: pTGI (converted)): 50.1 µM
- GI50 (HL-60(TB)): 0.251 µM
- CC50 (HL-60(TB); [8]): 50.1 µM
- TGI (HL-60(TB); read-out: pTGI (converted)): 18.6 µM
- GI50 (SR): 0.295 µM
- CC50 (SR; [8]): 50.1 µM
- TGI (SR; read-out: pTGI (converted)): 50.1 µM
- GI50 (HOP-62): 0.234 µM
- CC50 (HOP-62; [8]): 50.1 µM
- GI50 (MDA-MB-468): 0.513 µM
- LC50 (MDA-MB-468): 46.8 µM
- TGI (MDA-MB-468; read-out: pTGI (converted)): 9.33 µM
- GI50 (SNB-19): 0.708 µM
- CC50 (SNB-19; [8]): 50.1 µM
- TGI (SNB-19; read-out: pTGI (converted)): 50.1 µM
- GI50 (MDA-MB-435): 0.676 µM
- CC50 (MDA-MB-435; [8]): 50.1 µM
- TGI (MDA-MB-435; read-out: pTGI (converted)): 50.1 µM
- GI50 ([1]; OVCAR-8): 12.9 µM
- CC50 ([1]; OVCAR-8, read-out: pLC50 (the source's name) (converted)): 50.1 µM
- TGI ([1]; OVCAR-8, read-out: pTGI (converted)): 50.1 µM
- GI50 (SNB-75): 0.055 µM
- CC50 (SNB-75; [8]): 50.1 µM
- TGI (SNB-75; read-out: pTGI (converted)): 50.1 µM
- GI50 (NCI-H322M): 10.5 µM
- CC50 (NCI-H322M; [8]): 50.1 µM
- TGI (NCI-H322M; read-out: pTGI (converted)): 50.1 µM
- GI50 (M14): 0.251 µM
- TGI (M14; read-out: pTGI (converted)): 1.02 µM
- GI50 ([2]; OVCAR-4): 5.25 µM
- CC50 ([2]; OVCAR-4, read-out: pLC50 (the source's name) (converted)): 50.1 µM
- TGI ([2]; OVCAR-4, read-out: pTGI (converted)): 50.1 µM
- GI50 (MOLT-4): 0.17 µM
- CC50 (MOLT-4; [8]): 50.1 µM
- TGI (MOLT-4; read-out: pTGI (converted)): 50.1 µM
- GI50 [3]: 8.51 µM
- CC50 [3, 8]: 50.1 µM
- TGI ([3]; read-out: pTGI (converted)): 50.1 µM
- GI50 (HCT-116): 3.24 µM
- CC50 (HCT-116; [8]): 50.1 µM
- TGI (HCT-116; read-out: pTGI (converted)): 50.1 µM
- GI50 (KM12): 0.275 µM
- TGI (KM12; read-out: pTGI (converted)): 1.12 µM
- GI50 (SN12C): 12 µM
- LC50 (SN12C): 50.1 µM
- TGI (SN12C; read-out: pTGI (converted)): 50.1 µM
- GI50 ([4]; UO-31): 0.269 µM
- LC50 ([4]; UO-31): 50.1 µM
- TGI ([4]; UO-31, read-out: pTGI (converted)): 1.48 µM
- GI50 (TK-10): 7.76 µM
- LC50 (TK-10): 50.1 µM
- TGI (TK-10; read-out: pTGI (converted)): 50.1 µM
- GI50 (CCRF-CEM): 0.148 µM
- CC50 (CCRF-CEM; [8]): 50.1 µM
- TGI (CCRF-CEM; read-out: pTGI (converted)): 50.1 µM
- GI50 ([5]; OVCAR-3): 13.5 µM
- CC50 ([5]; OVCAR-3, read-out: pLC50 (the source's name) (converted)): 50.1 µM
- TGI ([5]; OVCAR-3, read-out: pTGI (converted)): 50.1 µM
- GI50 (NCI-H226): 4.37 µM
- CC50 (NCI-H226; [8]): 50.1 µM
- TGI (NCI-H226; read-out: pTGI (converted)): 50.1 µM
- GI50 (MCF7): 0.355 µM
- LC50 (MCF7): 50.1 µM
- TGI (MCF7; read-out: pTGI (converted)): 3.63 µM
- GI50 (ACHN): 1.48 µM
- LC50 (concentration killing 50% of cells) (ACHN): 50.1 µM
- TGI (ACHN; read-out: pTGI (converted)): 50.1 µM
- GI50 (PC-3): 0.229 µM
- LC50 (PC-3): 50.1 µM
- TGI (PC-3; read-out: pTGI (converted)): 50.1 µM
- GI50 (LOX IMVI): 0.2 µM
- CC50 (LOX IMVI; [8]): 50.1 µM
- TGI (LOX IMVI; read-out: pTGI (converted)): 1.17 µM
- GI50 (MDA-MB-231): 0.724 µM
- LC50 (MDA-MB-231): 50.1 µM
- TGI (MDA-MB-231; read-out: pTGI (converted)): 50.1 µM
- GI50 (RXF 393): 0.0447 µM
- LC50 (RXF 393): 12.9 µM
- TGI (RXF 393; read-out: pTGI (converted)): 0.457 µM
- GI50 (786-0): 0.0851 µM
- LC50 (concentration killing 50% of cells) (786-0): 50.1 µM
- TGI (786-0; read-out: pTGI (converted)): 0.501 µM
- GI50 (NCI-H460): 0.417 µM
- CC50 (NCI-H460; [8]): 50.1 µM
- TGI (NCI-H460; read-out: pTGI (converted)): 50.1 µM
- GI50 (A498): 0.129 µM
- CC50 (A498; [8]): 50.1 µM
- TGI (A498; read-out: pTGI (converted)): 0.724 µM
- GI50 ([6]; UACC-62): 0.138 µM
- CC50 ([6]; UACC-62, read-out: pLC50 (the source's name) (converted)): 3.63 µM
- TGI ([6]; UACC-62, read-out: pTGI (converted)): 0.407 µM
- GI50 (SF-295; read-out: GI50): < 0.021 µM
- GI50 (SF-295; read-out: pGI50 (converted)): 0.0316 µM
- CC50 (SF-295; [8]): 0.513 µM
- TGI (SF-295; read-out: pTGI (converted)): 0.135 µM
- GI50 ([7]; UACC-257): 1.23 µM
- CC50 ([7]; UACC-257, read-out: pLC50 (the source's name) (converted)): 50.1 µM
- TGI ([7]; UACC-257, read-out: pTGI (converted)): 50.1 µM
- GI50 (HT-29): 0.132 µM
- CC50 (HT-29; [8]): 50.1 µM
- TGI (HT-29; read-out: pTGI (converted)): 2 µM
- GI50 (SF-268): 1.02 µM
- CC50 (SF-268; [8]): 50.1 µM
- TGI (SF-268; read-out: pTGI (converted)): 50.1 µM
- GI50 (SK-MEL-5): 0.158 µM
- CC50 (SK-MEL-5; [8]): 1.82 µM
- TGI (SK-MEL-5; read-out: pTGI (converted)): 0.575 µM
- GI50 (BT-549): 0.107 µM
- CC50 (BT-549; [8]): 50.1 µM
- TGI (BT-549; read-out: pTGI (converted)): 13.2 µM
- GI50 (CAKI-1): 0.263 µM
- LC50 (CAKI-1): 50.1 µM
- TGI (CAKI-1; read-out: pTGI (converted)): 50.1 µM
